From ChEMBL document CHEMBL2176935, “Discovery and lead optimization of a novel series of CC chemokine receptor 1 (CCR1)-selective piperidine antagonists via parallel synthesis” (J Med Chem, 2012)
pIC50: −log10 of the molar value. Values after ≈ are worked out from the molar mass of the structure shown.

How the values were obtained:
[1] = Oral bioavailability life in mouse at 5.2 mg/kg; type: ADME, organism-based; conditions: in vivo
[2] = Half life in mouse at 5.2 mg/kg, po; type: ADME, organism-based; design: dose 5.2 mg/kg, route oral; conditions: in vivo
[3] = AUC in mouse at 5.2 mg/kg, po; type: ADME, organism-based; design: dose 5.2 mg/kg, route oral; conditions: plasma
[4] = Cmax in mouse at 5.2 mg/kg, po; type: ADME, organism-based; design: dose 5.2 mg/kg, route oral; conditions: in vivo
[5] = Half life in mouse at 2.5 mg/kg, iv; type: ADME, organism-based; design: dose 2.5 mg/kg, route intravenous; conditions: in vivo
[6] = AUC in mouse at 2.5 mg/kg, iv; type: ADME, organism-based; design: dose 2.5 mg/kg, route intravenous; conditions: plasma
[7] = Volume of distribution at steady state in mouse at 2.5 mg/kg, iv; type: ADME, organism-based; design: dose 2.5 mg/kg, route intravenous; conditions: in vivo, read-out: Vdss
[8] = Clearance in mouse at 2.5 mg/kg, iv; type: ADME, organism-based; design: dose 2.5 mg/kg, route intravenous; conditions: in vivo
[9] = Thermodynamic solubility in pH 6.5 potassium phosphate buffer by HPLC method; type: physicochemical; conditions: read-out: Therm_solubility
Summary of the method: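 Thermodynamic equilibrium solubility. Compound standard dissolved in methanol, with DMSO added if needed, and mixed 1:1 with 50 mM potassium phosphate pH 6.5. Vortexed, sonicated 30 s, shaken 15−24 h at room temperature, centrifuged. Quantified by HPLC-UV at 210 or 254 nm against a calibration curve.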

[10] = target: Voltage-gated inwardly rectifying potassium channel KCNH2 (Homo sapiens, UniProt Q12809); assay: Inhibition of human ERG expressed in HEK293 cells assessed as reduction in peak tail current by whole cell patch clamp assay; type: cell-based
Summary of the method: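 Whole-cell patch clamp on HEK-293 cells stably expressing the hERG α subunit. Inhibition measured on peak tail current. Aqueous buffer at pH 7.4, room temperature, no protein present.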

[11] = target: Cytochrome P450 2D6 (Homo sapiens, UniProt P10635); assay: Inhibition of recombinant CYP2D6 expressed in baculovirus-infected insect cells using fluorogeinc substrate; type: ADME
Summary of the method: (§1)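 Recombinant CYP Supersomes premixed with fluorogenic substrate in potassium phosphate buffer and prewarmed 30 min at 37 °C with test substance. Reaction started with NADPH-regenerating system, incubated at 37 °C, then quenched with 80% acetonitrile/20% 0.5 M TRIS-base.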

[12] = target: Cytochrome P450 2C19 (Homo sapiens, UniProt P33261); assay: Inhibition of recombinant CYP2C19 expressed in baculovirus-infected insect cells using fluorogeinc substrate; type: ADME; summary of the method: as §1
[13] = target: Cytochrome P450 2C9 (Homo sapiens, UniProt P11712); assay: Inhibition of recombinant CYP2C9 expressed in baculovirus-infected insect cells using fluorogeinc substrate; type: ADME; summary of the method: as §1
[14] = target: Cytochrome P450 3A4 (Homo sapiens, UniProt P08684); assay: Inhibition of recombinant CYP3A4 expressed in baculovirus-infected insect cells using fluorogeinc substrate; type: ADME; summary of the method: as §1
[15] = target: T1, C-C chemokine receptor type 1 (Rattus norvegicus, UniProt A6I4C9); assay: Displacement of [125I]MIP-1alpha from CCR1 in rat thioglycolate-elicited peritoneal cells incubated for 60 mins
T1 sequence (A6I4C9 whole entry): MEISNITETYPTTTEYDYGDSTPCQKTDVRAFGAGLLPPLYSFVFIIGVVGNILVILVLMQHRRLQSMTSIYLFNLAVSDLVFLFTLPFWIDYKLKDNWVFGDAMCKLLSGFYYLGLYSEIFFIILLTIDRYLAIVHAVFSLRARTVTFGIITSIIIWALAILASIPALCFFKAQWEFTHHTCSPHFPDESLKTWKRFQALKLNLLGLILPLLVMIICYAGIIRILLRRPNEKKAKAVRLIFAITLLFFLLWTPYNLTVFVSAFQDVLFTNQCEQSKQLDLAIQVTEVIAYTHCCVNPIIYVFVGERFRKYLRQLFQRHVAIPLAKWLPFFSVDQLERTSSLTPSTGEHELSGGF
Summary of the method: (§2)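 Cross-species binding using human 125I-MIP-1α at 0.08 nM final. Nonspecific binding measured with excess unlabeled ligand. Incubated 60 min at room temperature, washed, air-dried, filters gamma-counted. Cells were the mouse WEHI 274.1 line, rat thioglycollate-elicited peritoneal cells, and rabbit peripheral blood mononuclear cells.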

[16] = target: T2, Chemokine receptor (Oryctolagus cuniculus, UniProt Q9MYJ9); assay: Displacement of [125I]MIP-1alpha from CCR1 in rabbit PBMCs incubated for 60 mins; summary of the method: as §2
T2 sequence (Q9MYJ9 whole entry): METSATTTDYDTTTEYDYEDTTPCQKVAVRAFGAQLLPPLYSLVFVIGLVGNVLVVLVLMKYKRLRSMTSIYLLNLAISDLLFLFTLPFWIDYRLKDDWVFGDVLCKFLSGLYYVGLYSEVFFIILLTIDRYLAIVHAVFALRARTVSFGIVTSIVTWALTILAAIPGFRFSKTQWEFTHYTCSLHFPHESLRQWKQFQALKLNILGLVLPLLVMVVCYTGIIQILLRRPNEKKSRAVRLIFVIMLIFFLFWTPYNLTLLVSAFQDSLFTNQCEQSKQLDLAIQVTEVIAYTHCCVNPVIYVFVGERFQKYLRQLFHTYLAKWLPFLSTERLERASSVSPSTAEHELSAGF

[17] = target: T3, C-C chemokine receptor type 1 (Mus musculus, UniProt P51675); assay: Displacement of [125I]MIP-1alpha from CCR1 in mouse WEHI 274.1 cells incubated for 60 mins; type: cell-based; summary of the method: as §2
T3 sequence (P51675 whole entry): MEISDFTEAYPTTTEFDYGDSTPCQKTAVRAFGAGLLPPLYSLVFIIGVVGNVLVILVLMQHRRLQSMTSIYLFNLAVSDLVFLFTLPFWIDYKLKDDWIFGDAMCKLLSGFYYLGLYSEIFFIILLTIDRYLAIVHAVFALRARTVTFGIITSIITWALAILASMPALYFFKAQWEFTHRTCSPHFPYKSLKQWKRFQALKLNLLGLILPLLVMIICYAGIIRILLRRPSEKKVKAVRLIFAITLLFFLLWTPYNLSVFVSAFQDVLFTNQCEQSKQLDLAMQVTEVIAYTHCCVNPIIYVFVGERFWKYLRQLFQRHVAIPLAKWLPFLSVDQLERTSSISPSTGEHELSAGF

[18] = tested on: Liver microsomes; assay: Stability in rat liver microsomes assessed as compound remaining; type: ADME, Microsome
[19] = tested on: Liver microsomes; assay: Stability in human liver microsomes assessed as compound remaining; type: ADME, Microsome
[20] = tested on: Liver; assay: Stability in mouse liver microsomes assessed as compound remaining; type: ADME, Microsome
[21] = target: C-C chemokine receptor type 5 (Homo sapiens, UniProt P51681); assay: Displacement of [125I]MIP-1beta from human CCR5 expressed in HT1080 cells by scintillation counting; type: cell-based, HT-1080
Summary of the method: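 SPA using membranes from HT1080 cells stably expressing RAGE-activated human CCR5, 10 μg protein per well, with PVT-WGA-PS beads. Compound 11-point 3-fold dilutions, 40 μM to 0.7 nM final. 125I-MIP-1β at 0.1 nM final. Incubated 4 h at room temperature, read on TopCount.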

[22] = target: C-C chemokine receptor type 3 (Homo sapiens, UniProt P51677); assay: Displacement of [125I]eotaxin from human CCR3 expressed in CHO CCR3/2 chimeric cells by scintillation counting; type: cell-based
Summary of the method: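 Compound 11-point 3-fold dilutions, 40 μM to 0.7 nM final. 125I-Eotaxin at 0.2 nM final. Incubated 3 h at room temperature; nonspecific binding set with 100 nM eotaxin. Duplicates.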

[23] = target: C-C chemokine receptor type 2 (Homo sapiens, UniProt P41597); assay: Displacement of [125I]MCP1 from CCR2 in human THP1 cells; type: cell-based, THP-1
[24] = target: T4, C-C chemokine receptor type 1 (Homo sapiens, UniProt P32246); assay: Antagonist activity at CCR1 in human THP1 cells assessed as inhibition of CK-8beta-induced calcium flux by FLIPR; type: functional, cell-based, THP-1
T4 sequence (P32246 whole entry): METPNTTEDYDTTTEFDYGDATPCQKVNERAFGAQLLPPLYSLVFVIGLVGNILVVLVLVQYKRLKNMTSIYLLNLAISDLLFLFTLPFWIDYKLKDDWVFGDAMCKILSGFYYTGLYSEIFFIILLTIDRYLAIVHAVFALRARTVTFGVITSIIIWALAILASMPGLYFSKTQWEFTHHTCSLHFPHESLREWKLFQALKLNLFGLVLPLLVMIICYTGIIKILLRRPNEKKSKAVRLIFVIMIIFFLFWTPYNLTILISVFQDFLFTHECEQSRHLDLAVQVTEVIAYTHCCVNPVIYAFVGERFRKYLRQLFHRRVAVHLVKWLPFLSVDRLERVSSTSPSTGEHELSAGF

[25] = target: T4, C-C chemokine receptor type 1; assay: Antagonist activity at CCR1 in human THP1 cells assessed as inhibition of MIP-1alpha-induced calcium flux by FLIPR; type: functional, cell-based, THP-1
Summary of the method: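 THP-1 cells loaded with fluo-3 AM and resuspended in assay buffer containing probenecid. Calcium flux was followed on FLIPR after adding MIP-1α at 20 nM. Compound effect was taken as the change in base-to-peak excursion relative to control. Run in duplicate.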

[26] = target: T4, C-C chemokine receptor type 1; assay: Displacement of [125I]MIP-1alpha from CCR1 in human THP1 cells; type: cell-based, THP-1
Summary of the method: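 THP-1 cells, 1 × 105, mixed with WGA PS SPA beads in RPMI 1640 (no phenol red) with 50 mM HEPES, 5 mM MgCl2, 1 mM CaCl2, 0.1% BSA. Compound in 3-fold dilutions, 8 μM to 140 pM final. [125I]-MIP-1α at 0.1 nM final. Incubated 12 h at room temperature, imaged by LEADseeker. Duplicates; IC50 from four-parameter logistic fit after nonspecific correction.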

Chain of Cytochrome P450 2D6 (P10635 whole entry): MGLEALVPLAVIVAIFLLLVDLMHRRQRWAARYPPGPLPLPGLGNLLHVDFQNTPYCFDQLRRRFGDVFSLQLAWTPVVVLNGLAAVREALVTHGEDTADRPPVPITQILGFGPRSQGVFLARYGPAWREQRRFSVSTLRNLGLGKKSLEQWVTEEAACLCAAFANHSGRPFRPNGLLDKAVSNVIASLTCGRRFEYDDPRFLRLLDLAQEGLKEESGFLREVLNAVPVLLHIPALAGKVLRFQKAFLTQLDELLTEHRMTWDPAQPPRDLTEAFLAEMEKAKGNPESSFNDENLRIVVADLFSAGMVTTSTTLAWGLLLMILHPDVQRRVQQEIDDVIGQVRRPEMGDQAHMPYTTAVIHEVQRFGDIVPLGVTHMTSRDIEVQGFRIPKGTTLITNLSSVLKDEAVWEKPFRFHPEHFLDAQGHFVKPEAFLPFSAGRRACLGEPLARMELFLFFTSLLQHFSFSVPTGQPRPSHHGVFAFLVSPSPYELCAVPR
Chain of Cytochrome P450 3A4 (P08684 whole entry): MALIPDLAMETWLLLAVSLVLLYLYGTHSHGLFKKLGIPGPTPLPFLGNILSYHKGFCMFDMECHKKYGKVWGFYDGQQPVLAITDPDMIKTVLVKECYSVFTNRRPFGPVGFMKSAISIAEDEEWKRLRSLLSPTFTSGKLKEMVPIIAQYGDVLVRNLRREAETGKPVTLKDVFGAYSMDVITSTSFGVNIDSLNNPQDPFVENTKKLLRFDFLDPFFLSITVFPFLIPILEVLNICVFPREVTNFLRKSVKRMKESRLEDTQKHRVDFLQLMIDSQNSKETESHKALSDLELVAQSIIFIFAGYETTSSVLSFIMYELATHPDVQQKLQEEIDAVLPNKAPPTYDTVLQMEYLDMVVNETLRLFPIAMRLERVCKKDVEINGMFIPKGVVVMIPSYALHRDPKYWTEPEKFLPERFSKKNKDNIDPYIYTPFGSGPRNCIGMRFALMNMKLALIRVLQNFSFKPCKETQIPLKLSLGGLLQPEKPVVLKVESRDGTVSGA
Chain of Cytochrome P450 2C9 (P11712 whole entry): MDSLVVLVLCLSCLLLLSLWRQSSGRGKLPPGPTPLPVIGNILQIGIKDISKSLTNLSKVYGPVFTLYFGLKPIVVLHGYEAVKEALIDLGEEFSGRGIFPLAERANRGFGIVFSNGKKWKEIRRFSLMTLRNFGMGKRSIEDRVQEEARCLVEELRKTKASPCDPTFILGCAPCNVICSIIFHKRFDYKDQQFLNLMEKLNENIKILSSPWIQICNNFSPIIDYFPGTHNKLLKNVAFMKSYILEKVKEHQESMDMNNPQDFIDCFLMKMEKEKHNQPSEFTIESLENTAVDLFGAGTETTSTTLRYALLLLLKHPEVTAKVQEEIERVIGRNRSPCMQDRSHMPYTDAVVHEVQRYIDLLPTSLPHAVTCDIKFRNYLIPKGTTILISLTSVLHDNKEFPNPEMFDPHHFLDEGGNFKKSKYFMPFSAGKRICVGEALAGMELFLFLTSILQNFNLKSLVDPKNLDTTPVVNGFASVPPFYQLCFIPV
Chain of C-C chemokine receptor type 2 (P41597 whole entry): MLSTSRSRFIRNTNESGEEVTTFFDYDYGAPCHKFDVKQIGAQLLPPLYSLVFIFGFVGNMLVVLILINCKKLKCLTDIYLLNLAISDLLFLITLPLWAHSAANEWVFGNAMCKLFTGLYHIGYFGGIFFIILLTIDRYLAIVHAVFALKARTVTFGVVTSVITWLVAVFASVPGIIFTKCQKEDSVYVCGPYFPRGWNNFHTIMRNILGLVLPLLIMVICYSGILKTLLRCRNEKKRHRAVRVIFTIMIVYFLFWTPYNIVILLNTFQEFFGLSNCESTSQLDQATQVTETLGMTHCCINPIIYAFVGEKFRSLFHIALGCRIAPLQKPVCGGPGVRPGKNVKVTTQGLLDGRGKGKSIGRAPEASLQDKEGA
Chain of C-C chemokine receptor type 5 (P51681 whole entry): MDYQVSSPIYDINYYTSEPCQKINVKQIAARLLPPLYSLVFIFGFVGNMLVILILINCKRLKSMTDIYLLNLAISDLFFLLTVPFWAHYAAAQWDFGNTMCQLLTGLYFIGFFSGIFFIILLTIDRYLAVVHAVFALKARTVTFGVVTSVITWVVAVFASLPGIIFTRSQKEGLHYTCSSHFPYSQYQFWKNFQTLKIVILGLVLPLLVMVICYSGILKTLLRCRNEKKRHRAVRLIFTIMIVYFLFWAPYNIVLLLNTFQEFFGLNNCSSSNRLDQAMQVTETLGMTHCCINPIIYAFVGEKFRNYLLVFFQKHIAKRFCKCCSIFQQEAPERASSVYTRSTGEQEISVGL
Chain of Cytochrome P450 2C19 (P33261 whole entry): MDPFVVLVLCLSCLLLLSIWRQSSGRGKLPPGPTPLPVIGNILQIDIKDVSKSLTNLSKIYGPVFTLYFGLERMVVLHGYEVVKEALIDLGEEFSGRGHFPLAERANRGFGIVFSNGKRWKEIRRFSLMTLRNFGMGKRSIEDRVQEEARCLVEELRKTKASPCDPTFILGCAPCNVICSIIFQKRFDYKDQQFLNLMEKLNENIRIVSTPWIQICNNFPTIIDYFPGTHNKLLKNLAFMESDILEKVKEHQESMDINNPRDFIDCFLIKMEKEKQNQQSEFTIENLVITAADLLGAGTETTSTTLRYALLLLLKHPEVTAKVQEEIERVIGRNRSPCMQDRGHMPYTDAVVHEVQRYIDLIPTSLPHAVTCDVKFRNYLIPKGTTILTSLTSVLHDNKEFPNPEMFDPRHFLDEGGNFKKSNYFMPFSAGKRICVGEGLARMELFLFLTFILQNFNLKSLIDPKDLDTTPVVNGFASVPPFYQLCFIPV
Chain of C-C chemokine receptor type 3 (P51677 whole entry, looked up): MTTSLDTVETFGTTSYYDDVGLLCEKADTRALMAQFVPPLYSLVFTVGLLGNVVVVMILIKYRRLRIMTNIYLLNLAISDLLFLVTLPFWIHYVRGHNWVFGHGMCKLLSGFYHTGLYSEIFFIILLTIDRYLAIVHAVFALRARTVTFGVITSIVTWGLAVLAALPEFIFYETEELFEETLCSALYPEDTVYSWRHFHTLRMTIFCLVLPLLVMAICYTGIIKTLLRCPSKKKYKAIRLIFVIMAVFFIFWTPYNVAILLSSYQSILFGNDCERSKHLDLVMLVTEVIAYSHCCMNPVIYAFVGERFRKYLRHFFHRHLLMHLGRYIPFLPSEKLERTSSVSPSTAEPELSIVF
Chain of Voltage-gated inwardly rectifying potassium channel KCNH2 (Q12809 whole entry): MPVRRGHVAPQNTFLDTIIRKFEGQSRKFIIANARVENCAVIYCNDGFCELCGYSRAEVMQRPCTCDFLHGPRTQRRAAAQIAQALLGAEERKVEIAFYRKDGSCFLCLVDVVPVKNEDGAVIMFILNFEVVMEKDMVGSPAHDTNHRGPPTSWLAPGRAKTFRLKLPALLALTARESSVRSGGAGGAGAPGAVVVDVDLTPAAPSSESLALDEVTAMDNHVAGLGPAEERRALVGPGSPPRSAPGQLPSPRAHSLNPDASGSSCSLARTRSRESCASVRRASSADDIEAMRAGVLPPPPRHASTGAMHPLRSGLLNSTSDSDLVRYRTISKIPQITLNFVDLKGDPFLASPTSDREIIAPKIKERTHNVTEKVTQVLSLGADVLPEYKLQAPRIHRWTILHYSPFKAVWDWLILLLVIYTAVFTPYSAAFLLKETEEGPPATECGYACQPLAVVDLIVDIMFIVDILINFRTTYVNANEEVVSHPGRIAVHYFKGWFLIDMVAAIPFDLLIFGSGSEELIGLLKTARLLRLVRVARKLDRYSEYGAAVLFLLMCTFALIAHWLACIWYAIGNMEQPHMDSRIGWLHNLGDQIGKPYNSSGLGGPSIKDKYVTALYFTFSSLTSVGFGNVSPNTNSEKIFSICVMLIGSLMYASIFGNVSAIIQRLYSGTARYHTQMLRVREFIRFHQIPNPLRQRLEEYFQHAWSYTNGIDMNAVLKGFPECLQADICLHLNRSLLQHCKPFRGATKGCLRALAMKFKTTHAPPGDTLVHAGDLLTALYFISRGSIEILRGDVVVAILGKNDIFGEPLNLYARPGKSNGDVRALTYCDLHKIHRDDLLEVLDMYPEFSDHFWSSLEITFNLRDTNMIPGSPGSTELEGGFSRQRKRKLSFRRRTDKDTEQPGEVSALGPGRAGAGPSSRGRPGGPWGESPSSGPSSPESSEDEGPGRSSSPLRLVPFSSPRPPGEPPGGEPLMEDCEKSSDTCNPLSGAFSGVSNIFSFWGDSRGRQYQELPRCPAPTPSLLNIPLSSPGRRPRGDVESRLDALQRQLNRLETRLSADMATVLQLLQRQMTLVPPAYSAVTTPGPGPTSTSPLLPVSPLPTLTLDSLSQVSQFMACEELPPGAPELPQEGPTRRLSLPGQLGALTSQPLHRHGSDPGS

- bioavailability [1]: 52%
- half-life [2]: 5.2 h
- AUC [3]: 6.6 µM·h
- Cmax [4]: 3.1 µM
- half-life [5]: 6.9 h
- AUC [6]: 5.9 µM·h
- Vd [7]: 4.8 L/kg
- clearance [8]: 12.5 mL/min/kg
- solubility thermodynamic [9]: 1 µg/mL (≈ 2.51 µM)
- pIC50 [11]: < 4.40
- pIC50 [12]: < 4.40
- pIC50 [13]: < 4.40
- pIC50 [14]: < 4.40
- pIC50 [15]: < 4.52
- pIC50 [16]: 6.26
- pIC50 [17]: < 4.60
- Stability [18]: 83%
- Stability [19]: 100%
- Stability [20]: 73%
- pIC50 [21]: < 4.70
- pIC50 [22]: < 4.52
- pIC50 [23]: < 4.70
- pIC50 [24]: 7.07
- pIC50 [25]: 7.82
- pIC50 [26]: 7.55
SMILES: CC(C)[C@@H](NC(=O)c1ccccc1)C(=O)N1CCC(c2ccc(Cl)cc2)CC1
- pIC50 [10]: 5.15
